Source: ChEMBL document CHEMBL1137302 (J Med Chem, 2006)
Calls of active or inactive are those of the source. The rule behind the calls is not given here.

Assays:
[1] = system: Rattus norvegicus; test: Blockade of ABT-670-induced erctogenic activity in rat at 3 umol/kg, ip; format: functional, organism-based
[2] = molecular target: T1, D(4) dopamine receptor (Homo sapiens) (UniProt P21917); test: Activity at human D4.4 receptor in HEK293 cells co-expressing Galphaqo5 by FLIPR; format: functional, cell-based
T1 sequence (whole entry): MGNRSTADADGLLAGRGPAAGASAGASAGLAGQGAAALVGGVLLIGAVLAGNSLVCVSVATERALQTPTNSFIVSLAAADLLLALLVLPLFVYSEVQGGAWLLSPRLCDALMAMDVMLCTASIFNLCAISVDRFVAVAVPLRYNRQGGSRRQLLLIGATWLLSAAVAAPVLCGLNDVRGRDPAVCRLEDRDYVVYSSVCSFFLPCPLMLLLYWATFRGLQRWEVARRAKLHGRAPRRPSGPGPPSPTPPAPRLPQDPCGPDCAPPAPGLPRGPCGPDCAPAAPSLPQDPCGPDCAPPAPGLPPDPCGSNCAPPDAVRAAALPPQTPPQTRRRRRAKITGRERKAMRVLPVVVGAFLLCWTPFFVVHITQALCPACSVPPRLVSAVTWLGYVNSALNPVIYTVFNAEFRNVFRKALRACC

[3] = molecular target: T2, D(4) dopamine receptor (Homo sapiens, UniProt P21917); test: Displacement of [3H]A369508 from human D4 receptor expressed in HEK293 cell membrane; format: cell membranes
T2 sequence (P21917 whole entry): T1 sequence (whole entry)

[4] = system: Rattus norvegicus; test: Proerectile activity in rat measured as incidence of penile erection at 0.1 umol/kg, sc; format: functional
How it was run: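 Conscious male rats were given a single subcutaneous injection and observed for penile erections over the following 60 min. The read-out was the incidence of erections, expressed as % of animals ± SEM (n = 12–32 animals per group), with significance tested against controls. The value is the maximal incidence at the maximally effective dose.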

[5] = molecular target: T2, D(4) dopamine receptor; test: (§1) Agonist activity at human D4.4 receptor in HEK293 cells coexpressing G-alpha-qo5 by FLIPR; format: functional, cell-based
[6] = Bioavailability in Sprague-Dawley rat at 1 mg/kg, po; format: ADME, organism-based; conditions: in vivo
How it was run: (§2)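 Single 1 mg/kg dose given iv, sc or orally to Sprague-Dawley rats, dogs and monkeys; plasma concentrations followed over time (mean ± SEM, n = 3). Cmax, AUC, half-life, clearance and bioavailability calculated from the curves.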

[7] = Bioavailability in Sprague-Dawley rat at 1 mg/kg, sc; format: ADME, organism-based; conditions: in vivo; how it was run: as §2
[8] = Half life in Sprague-Dawley rat at 1 mg/kg, sc; format: ADME, organism-based; parameters: dose 1 mg/kg, route subcutaneous; conditions: in vivo; how it was run: as §2
[9] = molecular target: T1, D(4) dopamine receptor (Homo sapiens); test: Agonist activity at human D4.4 receptor in HEK293 cells coexpressing G-alpha-qo5 by FLIPR with relative to dopamine upto 10 uM; format: functional, cell-based
[10] = molecular target: T3, D(2) dopamine receptor (Homo sapiens, UniProt P14416); test: Agonist activity at human D2 receptor in HEK293 cells coexpressing G-alpha-qo5 by FLIPR; format: functional, cell-based
[11] = molecular target: T3, D(2) dopamine receptor; test: Displacement of [125I]7-OH-PIPAT from human D2L receptor expressed in HEK293 cell membrane; format: cell membranes
[12] = molecular target: T1, D(4) dopamine receptor (Homo sapiens); test: as §1; format: functional, cell-based
[13] = molecular target: T1, D(4) dopamine receptor (Homo sapiens); test: Agonist activity at human D4.4 receptor in HEK293 cells coexpressing G-alpha-qo5 by FLIPR upto 10 uM; format: functional, cell-based
[14] = molecular target: T3, D(2) dopamine receptor; test: Binding affinity to human D2S receptor
[15] = molecular target: D(3) dopamine receptor (Homo sapiens) (UniProt P35462); test: Agonist activity at human D3 receptor in HEK293 cells coexpressing G-alpha-qo5 by FLIPR upto 10 uM; format: functional, cell-based
[16] = species on record: Mustela putorius furo; test: Induction of emesis in ferret; format: functional, organism-based
[17] = species on record: Mustela putorius furo; test: Induction of nausea in ferret; format: functional, organism-based
[18] = Agonist activity at ferret D4 receptor in HEK293 cells coexpressing G-alpha-qo5 by FLIPR; format: functional, cell-based, Mustela putorius furo; conditions: Mustela putorius
How it was run: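 HEK cells cotransfected with ferret D4 receptor and chimeric G protein Gqo5, with receptor activation read as a calcium flux signal on FLIPR. EC50 is the concentration giving half-maximal activation.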

[19] = molecular target: T4, D(4) dopamine receptor (Rattus norvegicus, UniProt P30729); test: Agonist activity at rat D4 receptor in HEK293 cells coexpressing G-alpha-qo5 by FLIPR; format: functional, cell-based
T4 sequence (P30729 whole entry): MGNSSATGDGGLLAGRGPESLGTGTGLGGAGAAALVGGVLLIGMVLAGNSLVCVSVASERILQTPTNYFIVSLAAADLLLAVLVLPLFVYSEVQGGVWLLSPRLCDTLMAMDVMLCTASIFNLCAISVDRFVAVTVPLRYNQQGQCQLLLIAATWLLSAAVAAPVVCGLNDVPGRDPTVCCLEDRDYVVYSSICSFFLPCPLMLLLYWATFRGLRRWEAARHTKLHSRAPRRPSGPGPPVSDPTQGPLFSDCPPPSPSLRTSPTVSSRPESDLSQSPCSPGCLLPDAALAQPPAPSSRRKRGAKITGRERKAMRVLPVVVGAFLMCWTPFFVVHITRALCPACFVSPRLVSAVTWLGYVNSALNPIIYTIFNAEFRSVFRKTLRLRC

[20] = Agonist activity at ferret D4 receptor in HEK293 cells coexpressing G-alpha-qo5 by FLIPR relative to dopamine; format: functional, Mustela putorius furo
[21] = molecular target: T5, D(4) dopamine receptor (Rattus norvegicus) (UniProt P30729); test: Agonist activity at rat D4 receptor in HEK293 cells co-expressing Galphaqo5 by FLIPR relative to dopamine; format: functional, cell-based
T5 sequence (whole entry): T4 sequence (P30729 whole entry)

[22] = molecular target: T3, D(2) dopamine receptor; test: Agonist activity at human D2 receptor in HEK293 cells coexpressing G-alpha-qo5 by FLIPR relative to dopamine upto 10 uM; format: functional, cell-based
How it was run: (§3)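 Ca2+ flux by FLIPR in HEK cells cotransfected with the D2 receptor (human, ferret or rat) plus chimeric G protein Gqo5.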

[23] = molecular target: D(2) dopamine receptor (Rattus norvegicus) (UniProt P61169); test: Agonist activity at rat D2 receptor in HEK293 cells coexpressing G-alpha-qo5 by FLIPR relative to dopamine upto 10 uM; format: functional, cell-based; how it was run: as §3
[24] = system: D(2) dopamine receptor (Mustela putorius furo); test: Agonist activity at ferret D2 receptor in HEK293 cells coexpressing Galphaqo5 by FLIPR relative to dopamine upto 10 uM
[25] = system: Rattus norvegicus; test: Proerectile activity in rat measured as incidence of penile erection at 0.03 umol/kg, sc; format: functional
How it was run: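 Conscious male rats dosed subcutaneously. Penile erection incidence scored over 60 min after injection; values are % ± SEM, with significance tested against control.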

T3 sequence (P14416 whole entry): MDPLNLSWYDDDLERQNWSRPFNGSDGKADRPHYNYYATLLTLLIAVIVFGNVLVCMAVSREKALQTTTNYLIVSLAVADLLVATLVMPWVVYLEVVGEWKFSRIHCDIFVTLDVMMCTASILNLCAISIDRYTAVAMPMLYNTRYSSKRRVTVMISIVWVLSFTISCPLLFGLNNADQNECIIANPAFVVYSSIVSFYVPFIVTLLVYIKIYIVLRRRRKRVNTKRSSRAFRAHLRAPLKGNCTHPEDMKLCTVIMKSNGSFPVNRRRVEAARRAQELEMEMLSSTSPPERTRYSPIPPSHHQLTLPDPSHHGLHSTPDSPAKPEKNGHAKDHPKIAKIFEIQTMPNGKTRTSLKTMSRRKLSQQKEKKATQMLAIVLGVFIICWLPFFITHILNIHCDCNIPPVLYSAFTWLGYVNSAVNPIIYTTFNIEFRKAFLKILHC
Sequence of D(3) dopamine receptor (Homo sapiens) (P35462 whole entry): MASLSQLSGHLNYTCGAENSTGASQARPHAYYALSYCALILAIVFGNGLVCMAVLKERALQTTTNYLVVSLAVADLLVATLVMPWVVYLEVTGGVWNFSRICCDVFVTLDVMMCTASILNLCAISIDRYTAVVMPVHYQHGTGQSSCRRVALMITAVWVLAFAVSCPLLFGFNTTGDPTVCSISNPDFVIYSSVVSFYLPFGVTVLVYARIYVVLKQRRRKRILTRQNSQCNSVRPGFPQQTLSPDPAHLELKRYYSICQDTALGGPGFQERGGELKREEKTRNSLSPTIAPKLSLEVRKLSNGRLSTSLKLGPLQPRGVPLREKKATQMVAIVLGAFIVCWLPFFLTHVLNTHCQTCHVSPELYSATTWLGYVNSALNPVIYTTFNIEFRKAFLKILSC
Sequence of D(2) dopamine receptor (Rattus norvegicus) (P61169 whole entry): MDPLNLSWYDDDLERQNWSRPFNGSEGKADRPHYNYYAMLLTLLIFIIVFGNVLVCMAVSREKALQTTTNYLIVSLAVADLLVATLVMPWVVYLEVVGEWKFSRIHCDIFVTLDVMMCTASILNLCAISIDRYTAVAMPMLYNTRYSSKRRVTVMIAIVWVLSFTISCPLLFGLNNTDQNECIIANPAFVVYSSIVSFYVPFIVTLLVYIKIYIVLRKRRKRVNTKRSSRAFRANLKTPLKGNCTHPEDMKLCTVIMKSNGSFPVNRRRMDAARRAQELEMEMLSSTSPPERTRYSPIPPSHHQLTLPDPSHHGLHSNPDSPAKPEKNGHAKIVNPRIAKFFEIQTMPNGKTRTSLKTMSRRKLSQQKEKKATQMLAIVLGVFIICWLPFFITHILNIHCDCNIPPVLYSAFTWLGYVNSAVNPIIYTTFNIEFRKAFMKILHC

With `CN1CCN(C2=Nc3cc(Cl)ccc3Nc3ccccc32)CC1` the Activity [1] was “Active”.

With `Cc1cccc(NC(=O)CN2CCC(c3ccccn3)CC2)c1` the Activity ([2]; filed as agonist) was “Agonist”, the Ki [3] was 8 nM and the Activity [4] was 75%. It also gave an EC50 [5] of 14 nM, a bioavailability [6] of 0% and a bioavailability [7] of 57%. The half-life [8] was 42 min.

With `O=C(CN1CCC(c2cccc[n+]2[O-])CC1)Nc1ccccn1` the Activity [9] was “inactive”.

With `COc1ccccc1C1CCN(CNC(=O)c2cccc(C)c2)CC1` the EC50 [10] was over 10000 nM, the Activity ([2]; filed as partial agonist) was “Partial agonist” and the Ki [11] was 27 nM. For the same compound, the Ki [3] was 1.3 nM and the EC50 [5] was 206 nM.

With `Cc1cccc(C(=O)NCN2CCC(c3ccccc3)CC2)c1` the Ki [11] was 235 nM, the Efficacy [12] was 17% and the Activity [13] was “inactive”.

In the case of `Oc1ccc(N2CCN(Cc3nc4ccccc4[nH]3)CC2)nc1`, the Ki [14] is reported as over 10000 nM, the Activity [15] is reported as “inactive” and the Activity [16] is reported as “inactive”. The Activity [17] was “inactive”, the EC50 [18] was 5 nM and the EC50 [19] was 13.7 nM. The Efficacy [20] was 48%, the Efficacy [21] was 66% and the Activity [22] was “inactive”. For the same compound, the Activity [23] was “inactive”, the Activity ([2]; filed as partial agonist) was “Partial agonist” and the Ki [11] was over 10000 nM. The Ki [3] was 17 nM, the Activity [4] was 60% and the EC50 [5] was 2.4 nM. The Activity [24] was “inactive”.

For `Cc1cc(F)ccc1NC(=O)CN1CCC(c2cccc[n+]2[O-])CC1`, the Ki [14] was over 10000 nM, the Activity [15] was “inactive” and the Activity [16] was “inactive”. The Activity [17] was “inactive”, the EC50 [19] was 100 nM and the Efficacy [21] was 76%. For the same compound, the Activity [22] was “inactive”, the Activity [23] was “inactive” and the Activity ([2]; filed as agonist) was “Agonist”. The Ki [11] was over 10000 nM, the Ki [3] was 405 nM and the Activity [25] was 67%. The EC50 [5] was 60 nM, the bioavailability [6] was 7% and the Activity [24] was “inactive”.
